Screening data deposited in PubChem by several laboratories.
UPR XBP1 act: activators of adaptive arm of unfolded protein response (XBP1). CHO-XBP1 luciferase reporter, IRE1-XBP1 UPR activation, luminescence; percent of tunicamycin response, DMSO as zero. activation, % at 20 µM. hit rate 0.33% among 330,000;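 active means versus positive control, 20 µM dose yields 30% or more activation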
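Signal: luciferase luminescence; Assay system: CHO-XBP1 luciferase reporter cells; Amount: one thousand reporter cells per well; Dosing: 20 µM single concentration, DMSO 1%; Benchmarks: high control tunicamycin 10 µg/mL final, low control DMSO vehicle only; Schedule: 6 h compound exposure at 37 °C, 5% CO2; Evaluation: percent activation relative to tunicamycin reference.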
CHOP inhibitor: blocks CHOP induction under ER stress; hit rate 3.8% among 220,000; CHO-K1 CHOP-promoter luciferase, tunicamycin-induced, 15-18 h; inhibition, % at 10 µM;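 active means compounds that reduced the stress-induced luciferase reporter signal by more than about 70% of percent inhibition, limit read from the data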
GRIN3A LBD mod: NR3A (human) ligand-binding domain modulation; NR3A LBD differential scanning fluorimetry, Tm shift; 0% = protein alone, 100% = glycine-bound protein; Tm shift relative to glycine control, % at 25 µM; hit rate 2.5% among 340,000;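 active means melting temperature shift of at least 10% of the positive control shift, at one fixed dose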
UPR CHOP act: activators of apoptotic arm of unfolded protein response (CHOP). CHO-CHOP luciferase reporter, UPR activation, luminescence; percent of tunicamycin response over DMSO baseline. activation, % at 10 µM. hit rate 0.34% among 330,000. AID 449763;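 active means at 10 µM dose, activation of 40% or more, normalized to positive control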
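measured by = luciferase luminescence | assay system = CHO-CHOP cells, stable luciferase reporter of PERK-eIF2a-CHOP signalling | amount = 500 reporter cells seeded per well | timing = 6 h compound exposure at 37 °C after overnight seeding | controls = positive tunicamycin 10 µg/mL, negative DMSO alone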
MPTP inh: inhibitors of mitochondrial permeability transition pore; isolated mouse mitochondria, Ca2+ swelling absorbance, 30 min; inhibition, % at 10 µM; hit rate 1.4% among 360,000; AID 602449;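 active means inhibition of 50% or more, scaled per plate between neutral and stimulator controls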
aDG glyco act: increases alpha dystroglycan glycosylation; Pro5-aDG cells, alpha-DG glycosylation AlphaScreen (IIH6); 0% Pro5, 100% B10-LARGE cell signal; activation, % at 10 µM; hit rate 0.22% among 360,000;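 active means activation of at least 8% versus controls, or a plate z-score of at least 8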;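 further: Pro5 are CHO cells carrying HIG-tagged alpha-DG that lacks glycosylation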
A number is an active result. A selection: hits, their analogues and other compounds. The true share with any hit is near 5.6%.

Screening Cc1nc(-c2ccc(C(=O)Nc3cccc(F)c3)cc2)cs1 returned UPR XBP1 act inactive, GRIN3A LBD mod inactive, UPR CHOP act inactive, MPTP inh inactive and aDG glyco act inactive.
`CCCCNc1ncnc2[nH]ncc12` gave GRIN3A LBD mod inactive, MPTP inh inactive and aDG glyco act inactive.
N#Cc1cc(C(=O)c2cc(Cl)ccc2O)cn(-c2ccccc2)c1=O was read as UPR XBP1 act inactive, CHOP inhibitor inactive, GRIN3A LBD mod inactive, UPR CHOP act inactive, MPTP inh inactive and aDG glyco act inactive.
Screening O=C(Nc1ccccc1Cl)Nc1cccnc1Cl returned UPR XBP1 act inactive, CHOP inhibitor inactive, GRIN3A LBD mod 19, UPR CHOP act inactive, MPTP inh inactive and aDG glyco act inactive.
`O=C(OC1CC2CC1[C@H]1CCCCN1C2=O)N1CCN(S(=O)(=O)c2ccccc2)CC1` (some centres undefined) gave MPTP inh inactive and aDG glyco act inactive.
Screening Cc1c(C(=O)OCC(=O)Nc2cccc(S(N)(=O)=O)c2)oc2c1ccc1ccccc12 returned UPR XBP1 act inactive, CHOP inhibitor inactive, GRIN3A LBD mod 15, UPR CHOP act inactive, MPTP inh inactive and aDG glyco act inactive.
`CCOC(=O)c1c(C)oc2c1cc(O)c1ccccc12` gave UPR XBP1 act inactive, CHOP inhibitor 77, GRIN3A LBD mod inactive, UPR CHOP act inactive, MPTP inh inactive and aDG glyco act inactive.
For NC(=O)c1cccc(-c2cc(Nc3ccc(OC(F)(F)F)cc3)ncn2)c1 the results were UPR XBP1 act inactive, CHOP inhibitor inactive, GRIN3A LBD mod 25, UPR CHOP act inactive, MPTP inh inactive and aDG glyco act inactive.
COc1ccc(C(=O)NC2CCCc3ccccc32)cc1[N+](=O)[O-] (centres undefined) was read as UPR XBP1 act inactive, GRIN3A LBD mod inactive, UPR CHOP act inactive, MPTP inh inactive and aDG glyco act inactive.
C/C(=N\NC(=O)Cn1ccc(C(F)(F)F)n1)c1ccco1 was read as UPR XBP1 act inactive, CHOP inhibitor inactive, GRIN3A LBD mod inactive, UPR CHOP act inactive, MPTP inh inactive and aDG glyco act inactive.
Screening Cc1cc2nc(-c3ccc(SCC(=O)Nc4ccc(S(=O)(=O)NC5CC5)cc4)nc3)[nH]c2cc1C returned UPR XBP1 act inactive, CHOP inhibitor inactive, GRIN3A LBD mod 32, UPR CHOP act inactive, MPTP inh inactive and aDG glyco act inactive.
O=C1OC(c2ccccc2)(c2ccc3cc(O)ccc3c2)c2ccccc21 (centres undefined) was read as GRIN3A LBD mod 10.4, MPTP inh inactive and aDG glyco act inactive.
For CCOc1ccc(C(=O)Oc2ccc(NC(C)=O)cc2)cc1 the results were UPR XBP1 act inactive, CHOP inhibitor 83.2 and UPR CHOP act inactive.
COc1ccccc1-c1nnc(SCC(=O)Nc2ccc(N3CCOCC3)cc2)n1N was read as UPR XBP1 act inactive, GRIN3A LBD mod inactive, UPR CHOP act inactive, MPTP inh inactive and aDG glyco act inactive.
`C[C@@H](c1ccccc1)N1C[C@@H](COCc2ccccc2)Oc2cc(N3CCC[C@@H]3CO)ccc2S1(=O)=O` gave MPTP inh inactive and aDG glyco act inactive.
COc1ccc(CCNCc2ccc(OCC(=O)N3CCCCC3)c(OC)c2)cc1OC was read as UPR XBP1 act inactive, CHOP inhibitor inactive, GRIN3A LBD mod inactive, UPR CHOP act inactive, MPTP inh inactive and aDG glyco act inactive.
O=C(Nc1cccc(Cl)c1)OCc1cn(-c2ccccc2)nn1 was read as UPR XBP1 act inactive, CHOP inhibitor inactive, GRIN3A LBD mod 11, UPR CHOP act inactive, MPTP inh inactive and aDG glyco act inactive.
For Cc1nn(CCCC(=O)NCc2ccc(Cl)cc2)c(C)c1[N+](=O)[O-] the results were UPR XBP1 act inactive, CHOP inhibitor inactive, GRIN3A LBD mod 11.8, UPR CHOP act inactive, MPTP inh inactive and aDG glyco act inactive.
